The source of these data is ChEMBL document CHEMBL1157494, “Reduction in post-prandial hyperglycemic excursion through alpha-glucosidase inhibition by beta-acetamido carbonyl compounds” (Bioorg Med Chem Lett, 2008).

The source made the active and inactive calls. The calls are words filed in the database; no cut-off is given here.

The nature of experiment [1]: Inhibition of rat intestinal alpha-glucosidase activity.
Experiment [2] is filed under the species Rattus norvegicus. Description: Inhibition of rat intestinal alpha-glucosidase activity at 50 ug. An outline of the steps: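 Rat intestinal α-glucosidase assayed in vitro. Compound added as 50 µg from a 5 mg/mL DMSO stock. Percent inhibition run in triplicate and given as mean SD.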
For experiment [3], the system named is Rattus norvegicus. Description: Antihyperglycemic activity in Wistar rat assessed as reduction in postprandial blood glucose rise at 100 mg/kg, po by carbohydrate tolerance test. It is filed as functional, organism-based. More on the design: dose 100 mg/kg. Summed up: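 Rats housed at 22 °C under a 12 h light-dark cycle, six per group, then fasted overnight. Basal plasma glucose was measured by glucose oxidase on retro-orbital EDTA blood. Compounds were suspended in normal saline and given orally at 100 mg/kg; controls received saline only. Delta-glycemia was read at 30–120 min, shown as mean SD and compared by ANOVA with Bonferroni.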

As for `CC(=O)NC(CC(=O)c1ccc(F)cc1)c1ccc(O)cc1` (centres undefined), in experiment [1], the IC50 (in general, the concentration that inhibits the measured activity by half) came to 72.8 µM. The inhibition (as a rule, how much of the control response was suppressed) in the experiment listed under Rattus norvegicus [2] is 60.1%.

For `CC(=O)NC(CC(=O)c1ccc(Br)cc1)c1ccc(F)cc1` (centres undefined), the inhibition in the experiment listed under Rattus norvegicus [2] was 2.7%.

In turn, `CC(=O)NC(CC(=O)c1ccc([N+](=O)[O-])cc1)c1ccc([N+](=O)[O-])cc1` (centres undefined) showed an inhibition in the experiment listed under Rattus norvegicus [2] of 52.7%.

In turn, `CC(=O)NC(CC(=O)c1ccccc1)c1ccc([N+](=O)[O-])cc1` (centres undefined) had an IC50 in experiment [1] of 25.6 µM. In the experiment filed under Rattus norvegicus [2], this compound came in with an inhibition of 72.2%.

Take `CC(=O)NC(CC(=O)c1ccc([N+](=O)[O-])cc1)c1ccc(C)cc1` (centres undefined): in experiment [1], the half-inhibitory concentration (IC50) was 9.07 µM. For the same compound, in the experiment filed under Rattus norvegicus [2], the inhibition was 85%. The outcome with Rattus norvegicus [3] was Active.

For `CC(=O)NC(CC(=O)c1ccc(Br)cc1)c1ccc(C)cc1` (centres undefined), in experiment [1], half-maximal inhibition (IC50) required 5.53 µM. The same compound had an inhibition in the experiment listed under Rattus norvegicus [2] of 95.1%. Besides, the result with Rattus norvegicus [3] was Active.

In the case of `C[C@H]1O[C@H](O[C@H]2[C@H](O)[C@@H](O)[C@@H](O[C@H]3[C@H](O)[C@@H](O)[C@H](O)O[C@@H]3CO)O[C@@H]2CO)[C@H](O)[C@@H](O)[C@@H]1N[C@H]1C=C(CO)[C@@H](O)[C@H](O)[C@H]1O`, the outcome in the experiment with Rattus norvegicus [3] was Active.

As for `CC(=O)NC(CC(=O)c1ccc(F)cc1)c1ccc(F)cc1` (centres undefined), in the experiment filed under Rattus norvegicus [2], the inhibition worked out at 55.1%.
